Measurements taken from ChEMBL document CHEMBL6177921, “Enhancing the antimycobacterial efficacy of pyridine-4-carbohydrazide: linkage to additional antimicrobial agents via oxocarboxylic acids” (RSC Med Chem, 2025).
≈ marks a conversion by molar mass, not a printed value.

Key:
Assay type in all cases: functional
[1] = system: Candida albicans; assay: Antifungal activity against Candida albicans ATCC 24443 measured after 24 to 48 hrs by microdilution broth method; settings: time 24-48 hrs
How it was run: (§1)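 Yeast broth microdilution per EUCAST, slightly modified. Medium was RPMI-1640 with 2% glucose, MOPS-buffered to pH 7.0. Compounds were tested at 0.98–500 μM with final DMSO ≤1.0% (v/v). Inoculum came from 18–24 h cultures, final ~1–5 × 10^5 CFU mL−1. Plates were incubated statically, dark and humidified, at 35 ± 2 °C. MIC was read visually at 24 and 48 h (no visible growth).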

[2] = system: Candida tropicalis; assay: Antifungal activity against Candida tropicalis CCM 8264 measured after 24 to 48 hrs by microdilution broth method; settings: time 24-48 hrs; how it was run: as §1
[3] = system: Candida albicans; assay: Antifungal activity against Candida albicans CCM 8320 measured after 24 to 48 hrs by microdilution broth method; settings: time 24-48 hrs; how it was run: as §1
[4] = system: Mycobacterium avium; assay: Antimycobacterial activity against INH/RIF/rifabutin/OFX/EMB resistant Mycobacterium avium CNCTC 330/88 assessed as bacterial growth inhibition incubated for 21 days by two-fold serial dilution method; settings: CNCTC 330/88, 504 h, time 21 day
How it was run: (§2)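 M. avium CNCTC 330/88 (stock suspension dilution 10−5) grown in Šula's semisynthetic liquid medium; two-fold serial dilutions 1000 to 1 μM from DMSO stocks (final DMSO 1.0% v/v); final load 1.5 × 10^5 CFU mL−1; MIC read visually as lowest concentration giving complete growth inhibition after 14 and 21 days.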

[5] = system: Lichtheimia corymbifera; assay: Antifungal activity against Lichtheimia corymbifera CCM 8077 measured after 24 to 48 hrs by microdilution broth method; settings: time 24-48 hrs
How it was run: (§3)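 Filamentous fungi tested by broth microdilution per EUCAST with minor changes. Compounds were tested at 0.98–500 μM with final DMSO ≤1.0% (v/v). Plates were incubated statically, dark and humidified, at 35 ± 2 °C for 24 and 48 h. MIC was the lowest concentration showing no visible growth.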

[6] = system: Pichia kudriavzevii; assay: Antifungal activity against Candida krusei ATCC 6258 measured after 24 to 48 hrs by microdilution broth method; settings: time 24-48 hrs; how it was run: as §1
[7] = system: Pichia kudriavzevii; assay: Antifungal activity against Candida krusei CCM 8271 measured after 24 to 48 hrs by microdilution broth method; settings: time 24-48 hrs; how it was run: as §1
[8] = system: Mycobacterium tuberculosis; assay: Antimycobacterial activity against multidrug sensitive Mycobacterium tuberculosis H37Rv CNCTC 331/88 assessed as bacterial growth inhibition incubated for 14 days by two-fold serial dilution method; settings: H37Rv CNCTC 331/88, 336 h, time 14 day
[9] = system: Mycobacterium tuberculosis; assay: Antimycobacterial activity against Mycobacterium tuberculosis H37Rv CNCTC 331/88 assessed as bacterial growth inhibition incubated for 21 days by two fold serial dilution method; settings: H37Rv CNCTC 331/88, 504 h, time 21 day
[10] = system: Candida tropicalis; assay: Antifungal activity against Candida tropicalis ATCC 750 measured after 24 to 48 hrs by microdilution broth method; settings: time 24-48 hrs; how it was run: as §1
[11] = system: Mycobacterium kansasii; assay: Antimycobacterial activity against multi-drug resistant Mycobacterium kansasii clinical isolate CNCTC 6509/96 assessed as bacterial growth inhibition incubated for 21 days by two-fold serial dilution method; settings: CNCTC 6509/96, 504 h, time 21 day
How it was run: (§4)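 M. kansasii clinical isolate 6509/96 (stock dilution 10−4) in Šula's semisynthetic liquid medium; two-fold serial dilutions 1000 to 1 μM, DMSO final 1.0% v/v; final load 1.5 × 10^5 CFU mL−1; MIC read visually as complete growth inhibition at 7, 14 and 21 days.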

[12] = system: Trichophyton interdigitale; assay: Antifungal activity against Trichophyton interdigitale ATCC 9533 measured after 24 to 48 hrs by microdilution broth method; settings: time 24-48 hrs
[13] = system: Mycobacterium kansasii; assay: Antimycobacterial activity against multi-drug resistant Mycobacterium kansasii CNCTC 6509/96 clinical isolate assessed as bacterial growth inhibition incubated for 14 days by two-fold serial dilution method; settings: CNCTC 6509/96, 336 h, time 14 day; how it was run: as §4
[14] = system: Trichophyton interdigitale; assay: Antifungal activity against Trichophyton interdigitale CCM 8377 measured after 24 to 48 hrs by microdilution broth method; settings: time 24-48 hrs
[15] = system: Candida parapsilosis; assay: Antifungal activity against Candida parapsilosis ATCC 22019 measured after 24 to 48 hrs by microdilution broth method; settings: Lodderomyces parapsilosis, time 24-48 hrs; how it was run: as §1
[16] = system: Aspergillus flavus; assay: Antifungal activity against Aspergillus flavus CCM 8363 measured after 24 to 48 hrs by microdilution broth method; settings: time 24-48 hrs; how it was run: as §3
[17] = system: Mycobacterium kansasii; assay: Antimycobacterial activity against INH/RIF/rifabutin/OFX/EMB Mycobacterium kansasii CNCTC 6509/96 clinical isolate assessed as bacterial growth inhibition incubated for 7 days by two-fold serial dilution method; settings: CNCTC 6509/96, 168 h, time 7 day
How it was run: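 Šula's liquid semisynthetic medium; M. kansasii clinical isolate 6509/96 used at stock dilution 10−4, final ~1.5 × 10^5 CFU mL−1. Two-fold dilutions ran 1000–1 μM with final DMSO 1.0% (v/v). MIC was read visually as complete growth inhibition after 7, 14 and 21 days.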

[18] = system: Mycobacterium avium; assay: Antimycobacterial activity against INH/RIF/rifabutin/OFX/EMB resistant Mycobacterium avium CNCTC 330/88 assessed as bacterial growth inhibition incubated for 14 days by two-fold serial dilution method; settings: CNCTC 330/88, 336 h, time 14 day; how it was run: as §2
[19] = system: Candida parapsilosis; assay: Antifungal activity against Candida parapsilosis CCM 8260 measured after 24 to 48 hrs by microdilution broth method; settings: Lodderomyces parapsilosis, time 24-48 hrs; how it was run: as §1
[20] = system: Aspergillus fumigatus; assay: Antifungal activity against Aspergillus fumigatus ATCC 204305 measured after 24 to 48 hrs by microdilution broth method; settings: time 24-48 hrs; how it was run: as §3

Compound | MIC [1] [µM] | MIC [2] [µM] | MIC [3] [µM] | MIC [4] [µM] | MIC [5] [µM] | MIC [6] [µM] | MIC [7] [µM] | MIC [8] [µM] | MIC [9] [µM] | MIC [10] [µM] | MIC [11] [µM] | MIC [12] [µM] | MIC [13] [µM] | MIC [14] [µM] | MIC [15] [µM] | MIC [16] [µM] | MIC [17] [µM] | MIC [18] [µM] | MIC [19] [µM] | MIC [20] [µM]
C/C(=N\NC(=O)c1ccncc1)C(=O)Nc1ccc(S(=O)(=O)Nc2cc(C)on2)cc1 | > 500 | > 500 | > 500 | ≥ 1000 | > 500 | > 500 | > 500 | 0.5 (≈ 0.221 µg/mL) | 1 (≈ 0.442 µg/mL) | > 500 | 32 (≈ 14.2 µg/mL) | > 500 | 32 (≈ 14.2 µg/mL) | > 500 | > 500 | > 500 | 16 (≈ 7.08 µg/mL) | 1000 (≈ 442 µg/mL) | > 500 | > 500
O=C(/C=N/NC(=O)c1ccncc1)NNC(=O)c1ccncc1 | – | – | – | > 1000 | – | – | – | 1 (≈ 0.312 µg/mL) | 2 (≈ 0.625 µg/mL) | – | 16 (≈ 5 µg/mL) | – | 16 (≈ 5 µg/mL) | – | – | – | 8 (≈ 2.5 µg/mL) | 1000 (≈ 312 µg/mL) | – | –
Nc1ccc(S(=O)(=O)Nc2ccc(-c3ccccc3)cc2)cc1 | – | – | – | ≥ 1000 | – | – | – | 500 (≈ 162 µg/mL) | 500 (≈ 162 µg/mL) | – | 500 (≈ 162 µg/mL) | – | 250 (≈ 81.1 µg/mL) | – | – | – | 250 (≈ 81.1 µg/mL) | ≥ 1000 | – | –
O=C(/C=N/NC(=O)c1ccncc1)Nc1ccc(S(=O)(=O)Nc2nccs2)cc1 | – | – | – | 500 (≈ 215 µg/mL) | – | – | – | 2 (≈ 0.861 µg/mL) | 4 (≈ 1.72 µg/mL) | – | 8 (≈ 3.44 µg/mL) | – | 8 (≈ 3.44 µg/mL) | – | – | – | 8 (≈ 3.44 µg/mL) | 250 (≈ 108 µg/mL) | – | –
COC(=O)c1ccc(NS(=O)(=O)c2ccc(N)cc2)cc1O | – | – | – | > 1000 | – | – | – | 250 (≈ 80.6 µg/mL) | 250 (≈ 80.6 µg/mL) | – | > 1000 | – | > 1000 | – | – | – | 1000 (≈ 322 µg/mL) | > 1000 | – | –
Nc1ccc(S(=O)(=O)Nc2ccc(Sc3ccc([N+](=O)[O-])cc3)cc2)cc1 | – | – | – | ≥ 1000 | – | – | – | 125 (≈ 50.2 µg/mL) | ≥ 1000 | – | ≥ 1000 | – | ≥ 1000 | – | – | – | 8 (≈ 3.21 µg/mL) | ≥ 1000 | – | –
Cc1cc(C)nc(NS(=O)(=O)c2ccc(NC(=O)/C=N/NC(=O)c3ccncc3)cc2)n1 | – | – | – | ≥ 1000 | – | – | – | 1 (≈ 0.453 µg/mL) | 2 (≈ 0.907 µg/mL) | – | 16 (≈ 7.26 µg/mL) | – | 16 (≈ 7.26 µg/mL) | – | – | – | 8 (≈ 3.63 µg/mL) | 1000 (≈ 453 µg/mL) | – | –
Nc1ccc(S(=O)(=O)Nc2ccc(Oc3ccc(Cl)cc3)cc2)cc1 | – | – | – | 1000 (≈ 375 µg/mL) | – | – | – | 250 (≈ 93.7 µg/mL) | 500 (≈ 187 µg/mL) | – | 500 (≈ 187 µg/mL) | – | 500 (≈ 187 µg/mL) | – | – | – | 250 (≈ 93.7 µg/mL) | 1000 (≈ 375 µg/mL) | – | –
C/C(=N\NC(=O)c1ccncc1)C(=O)Nc1ccc(NC(=O)/C(C)=N/NC(=O)c2ccncc2)cc1 | – | – | – | 250 (≈ 122 µg/mL) | – | – | – | 64 (≈ 31.1 µg/mL) | 64 (≈ 31.1 µg/mL) | – | 250 (≈ 122 µg/mL) | – | 250 (≈ 122 µg/mL) | – | – | – | 250 (≈ 122 µg/mL) | 250 (≈ 122 µg/mL) | – | –
Nc1ccc(S(=O)(=O)Nc2ccccc2Oc2ccccc2)cc1 | – | – | – | 1000 (≈ 340 µg/mL) | – | – | – | 250 (≈ 85.1 µg/mL) | 250 (≈ 85.1 µg/mL) | – | 500 (≈ 170 µg/mL) | – | 500 (≈ 170 µg/mL) | – | – | – | 500 (≈ 170 µg/mL) | 500 (≈ 170 µg/mL) | – | –
O=C(/C=N/NC(=O)c1ccncc1)Nc1ccc(S(=O)(=O)Nc2ncccn2)cc1 | – | – | – | 500 (≈ 213 µg/mL) | – | – | – | 1 (≈ 0.425 µg/mL) | 2 (≈ 0.851 µg/mL) | – | 16 (≈ 6.81 µg/mL) | – | 16 (≈ 6.81 µg/mL) | – | – | – | 8 (≈ 3.4 µg/mL) | 500 (≈ 213 µg/mL) | – | –
